HNF4A DNA FP: change in binding of human HNF4A to DNA, primary screen, biochemical, fluorescence polarization, FITC-DNA; activity change, % at 10 µM; 1 h; actives 0.3% (n = 360,000); Hepatocyte nuclear factor 4-alpha (Homo sapiens), P41235; in the data active = activity change above about 30%, passing the limit was not always enough
TPT1 inhibitor: Candida albicans TPT1 enzyme inhibitors, primary screen, biochemical, fluorescence polarization. tRNA 2'-phosphotransferase TPT1 (Candida albicans SC5314). recombinant caTPT1, FP RNA substrate dephosphorylation. inhibition, % at 5 µM. actives 0.81% (n = 300,000);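 active = inhibition above the mean of all tested compounds plus 3 SD, set per screening campaign, cut at about 24% in these data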;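 note: plate controls were DMSO alone for no effect and ferristatin control at 100 nM for full effect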
CSN inh: inhibitors of CSN-mediated cullin deneddylation, primary screen, biochemical, fluorescence polarization, uHTS; COP9 signalosome complex subunit 5 (Homo sapiens), Q92905; Purified CSN, SCF-Nedd8-OG deneddylation; inhibition, % at 12.5 µM; actives 0.38% (n = 360,000); AID 651999, 2013;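 active = pattern-corrected inhibition above about 35%, with an unprinted fluorescence ratio check between 0.5 and 1.5, limit read from the data, passing the limit was not always enough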;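 note: 0% = enzyme with substrate and 100% = substrate without enzyme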
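assay system = purified human Csn5 enzyme expressed in HEK293T cells | amount = 0.24 nM enzyme | buffer or medium = Tris/NaCl/DTT buffer, pH 7.5 | reagent = 10 nM SCFSkp2-Nedd8OG | compound = one concentration, 12.5 µM, 0.25% DMSO | times = 90 min reaction at room temperature | signal = FP | read-out basis = % inhibition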
CRFR2-BP ag: agonists of CRF-BP/CRF-R2 complex, primary screen, cell-based, HEK293, calcium dye fluorescence, uHTS | actives 0.46% (n = 350,000) | calcium dye fluorescence (FLIPR); percent of saturating CRF peptide response | CRF-binding protein / CRF receptor 2 complex (human) | activation, % at 13.2 µM;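 active = activation of at least 50%, plus an integration ratio under a set limit after plate pattern correction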;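 note: plate controls were neutral control wells without compound for no effect and CRF at EC100 for full effect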
Rpn11 inh: Rpn11 (PSMD14) deubiquitinase inhibitors, primary screen, biochemical, fluorescence polarization, uHTS. human 26S proteasome, Ub4-pepOG fluorescence polarization; 20S core pre-blocked with epoxomicin. AID 588493, 2011. actives 0.59% (n = 360,000). calls only at 20 µM;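 active = inhibition at 20 µM, scaled to each plate's controls, above about 33%, limit read from the data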
Target sequence (O00487 whole entry, looked up): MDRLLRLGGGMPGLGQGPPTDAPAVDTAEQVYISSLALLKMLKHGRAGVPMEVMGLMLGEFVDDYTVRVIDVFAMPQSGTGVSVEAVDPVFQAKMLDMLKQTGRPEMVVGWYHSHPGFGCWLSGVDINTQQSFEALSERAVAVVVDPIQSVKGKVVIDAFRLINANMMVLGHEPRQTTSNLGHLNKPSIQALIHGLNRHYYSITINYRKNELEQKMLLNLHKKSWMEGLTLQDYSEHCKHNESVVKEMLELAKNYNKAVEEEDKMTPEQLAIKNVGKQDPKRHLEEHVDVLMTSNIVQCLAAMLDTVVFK
CRFBP-R2 block: antagonists of CRF-BP/CRF-R2 complex, primary screen, cell-based, HEK293, calcium dye fluorescence, uHTS. CRF-induced calcium fluorescence. inhibition, % at 11.8 µM. actives 0.59% (n = 350,000). AID 588475, 2011;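 active = inhibition of the ligand-induced calcium signal above about 50% at the single tested concentration, limit read from the data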
Numbers without * were called inactive; i = inactive; . = not tested or not shown; + = active, no number. This is a sample that favours compounds with a hit; in the whole collection about 2.3% have one here.

SMILES	HNF4A DNA FP	TPT1 inhibitor	CSN inh	CRFR2-BP ag	Rpn11 inh	CRFBP-R2 block
COc1ccc(-c2c(C#N)c(N)nc3sc(C(=O)c4ccc(C)cc4)c(N)c23)cc1	75*	8	15	48	.	-49
O=C(COC(=O)c1ccc([N+](=O)[O-])s1)Nc1cccc(S(=O)(=O)NC2=NCCCCC2)c1	-4	-1	17	-1	i	68*
O=C(Nc1ccc(F)cc1)c1nc(S(=O)(=O)Cc2ccccc2)ncc1Cl	-1	-3	1	-1	i	56*
CSc1ccc(/C=c2\s/c(=C\C(=O)C(C)(C)C)n(CC(=O)NCCC3=CCCCC3)c2=O)cc1	7	7	6	34	.	-53
Cc1cc(Sc2nc(N(C)C)nc(N(C)C)n2)nc(Cl)n1	1	2	2	-1	i	24
O=C(NCCc1csc(-c2ccccc2)n1)c1c(F)cccc1F	1	-2	-4	-5	i	-14
O=C(O)c1ccc(COc2ccccc2[N+](=O)[O-])o1	-2	-1	-16	-1	i	0
CCN(CC)c1ccc2cc(C(=O)c3cccs3)c(=O)oc2c1	84*	.	4	.	.	.
O=C(Nc1ccc(Cl)cc1)c1nc[nH]c1C(=O)N1CCc2ccccc2C1	-5	.	-8	0	i	-13
CC(CNC(=O)c1cc(COc2ccc3ncccc3c2)on1)c1ccccc1 (stereo not given)	2	3	-1	-1	i	-14
O=C(Nc1nccs1)NC(C(F)(F)F)C(F)(F)F	0	-25	3	2	i	3
Cc1ccc(S(=O)(=O)Nc2ccc3cc([N+](=O)[O-])ccc3c2[N+](=O)[O-])cc1	17	.	8	6	i	81*
Cc1cc([N+](=O)[O-])nn1Cc1noc(C(=O)NCc2ccc3c(c2)OCO3)n1	-2	-5	0	0	i	28
O=C(Nc1cc(-c2ccccc2)sc1C(=O)O)c1cccc(F)c1	0	.	4	-1	i	73*
CC(=O)OC1[C@H](Oc2c(O)c(C)c3c4c2[C@@H](C)CC[C@@H]4[C@@H](C)C[C@@H]3C=C(C)C)OC[C@@H](O)[C@@H]1O (stereo not given in full)	-4	.	3	1	i	-1
Cc1onc(-c2ccccc2)c1C(=O)NNC(=S)NC(=O)/C=C/c1ccccc1	0	-1	3	66*	i	-26
CCCC(=O)Nc1ccc2c(c1)c1ccccc1n2CC	0	-2	-15	0	i	-16
Cc1cc(C(C2C(=O)CC(C)(C)CC2=O)C2C(=O)CC(C)(C)CC2=O)cc(C)c1OC(F)F	-2	-3	4	59*	i	27
O=C(O)CSc1ncnc2scc(-c3ccccc3)c12	5	1	1	0	i	5
OC(COCc1ccccc1)CN1CCN(c2ccccc2)CC1 (stereo not given)	3	2	-2	6	i	-6
O=C1CCC(C(=O)Nc2ccccc2N2CCOCC2)=NN1	0	1	-1	-2	i	67*
Cc1ccc(S(=O)(=O)c2c(C)nn(-c3ccccc3)c2OC(=O)c2ccco2)cc1	2	-3	-8	0	i	14
O=[N+]([O-])c1ccc(C[n+]2cccc3ccc4cccnc4c32)cc1	1	8	-10	-1	i	15
Cc1ccc(S(=O)(=O)N2CCN(C(=O)COC(=O)c3cnc(C)cn3)CC2)c(C)c1	1	-2	3	0	i	3
CN1/C(=C\C(=O)COC(=O)c2ccco2)C(C)(C)c2ccccc21	3	5	2	1	i	-13
SMILES	HNF4A DNA FP	TPT1 inhibitor	CSN inh	CRFR2-BP ag	Rpn11 inh	CRFBP-R2 block
CCOc1ccc(NS(=O)(=O)c2ccc(C(=O)NCC3(N(C)C)CCCCC3)cc2)cc1	0	-3	-2	51*	i	-31
Cc1c(Cl)c([N+](=O)[O-])nn1CCCC(=O)Nc1cc(Oc2ccccc2)cc([N+](=O)[O-])c1	3	0	5	-1	i	59*
CN1CCN(Cn2cc(/C=C/C(=O)c3ccccc3)c3ccccc32)CC1	1	17	1	5	i	-28
COc1cc2c(cc1OC)/C(=C/C(=O)c1ccc(OC)c([N+](=O)[O-])c1)NCC2	2	.	5	0	i	57*
Cc1ccc(NC(=O)c2ccccc2NS(=O)(=O)c2ccc(Cl)s2)cc1S(=O)(=O)N1CCOCC1	0	3	4	43	i	87*
O=C(Cc1ccccc1)NCC(=O)OC(c1ccccc1)c1ccccc1	2	0	5	-1	i	82*
CCS(=O)(=O)Nc1cccc(-c2nc3cccnc3s2)c1	-3	4	6	-1	i	-13
COc1ccc(OC2C(=O)N(Cc3ccc(F)cc3)C2c2cc(OC)c(OC)c(OC)c2)cc1 (stereo not given)	-2	0	4	-1	i	123*
CC[C@@H](C(=O)[C@@H](C)[C@@H](O)[C@H](C)CCc1ccc(C)c(O)c1C(=O)O)[C@H]1O[C@](CC)([C@H]2CC[C@](O)(CC)[C@H](C)O2)C[C@@H]1C	-2	-3	0	118*	i	-2
CN1C(=O)C(N=Nc2ccc([N+](=O)[O-])cc2)SC1=S (stereo not given)	8	.	2	70*	i	68*
O=C(c1cccc(S(=O)(=O)N2CCOCC2)c1)N(Cc1ccc(F)cc1)Cc1ccco1	-1	-1	4	-1	i	55*
Fc1cccc(Nc2nc3ccccc3n3cnnc23)c1	9	-5	2	-1	i	-58
CC(=O)Oc1ccc2cc(-c3cccnc3)c(=O)oc2c1	0	.	4	0	i	79*
CC(/C=N/Nc1nc(C)cc(C)n1)=C\c1ccc(C(C)C)cc1	-2	5	-19	-2	i	61*
N#Cc1ccc(CSC2=NCCN2)cc1	1	0	-1	-1	i	104*
O=C(CSCc1cc(=O)n2nc(C3CC3)sc2n1)Nc1ccc(F)cc1	-2	-2	1	1	i	-14
CC1=CC(=C(C#N)C#N)C=C(C)N1Cc1ccc(Cl)cc1	1	3	-2	0	i	22
COc1ccc(Nc2cccccc2=O)cc1	1	-8	-5	-1	i	3
O=S(=O)(c1ccc(F)cc1)N1CCc2ccccc21	76*	-1	48*	-5	i	18
Cc1noc(/C=C/c2ccc(-c3ccccc3Cl)o2)c1[N+](=O)[O-]	23	138*	59	205*	.	-170
CCOC(=O)c1cn[nH]c1NC(=S)Nc1ccc(Cl)cc1	0	-2	1	1	i	94*

Compound activity deposited in PubChem BioAssay by several laboratories.
